One compound from ChEMBL document CHEMBL2034934, “Isodesacetyluvaricin, an Annonaceous acetogenin, specifically inhibits gene expression of cyclooxygenase-2” (J Nat Prod, 2012) can be followed below.

Data set [1] has as its system A-431. Kind of data set: Cytotoxicity against EGF-stimulated human A431 cells at 1 to 5 uM after 24 hrs by WST1 assay. The format is cell-based. Particulars: a-431, 24 h. The gist of the method: (§1)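 A431 cells serum-starved 24 h, pretreated 30 min at 1 or 5 μM, then EGF 25 ng/mL for 24 h or 48 h. WST-1 reagent 5–10 min at 37 °C; absorbance 450 nm, reference 600 nm.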
Background: Tetrazolium dyes change colour on reduction, which living cells bring about.

For data set [2], the system named is A-431. Kind of data set: Cytotoxicity against EGF-stimulated human A431 cells at 1 to 5 uM after 48 hrs by WST1 assay. Format: cell-based. As to conditions: a-431, 48 h. An outline of the steps: as §1
Data set [3] concerns A-431. In words: Antiinflammatory activity in human A431 cells assessed as inhibition of EGF-stimulated COX2 mRNA level pretreated for 30 mins before EGF challenge measured after 3 hrs by RT-PCR analysis. Format: functional, cell-based. An outline of the steps: (§2)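 A431 cells serum-starved 24 h, pretreated 30 min at 0.1, 1 or 5 μM, then EGF 25 ng/mL for 3 h. Total RNA by Trizol, reverse-transcribed; COX-1 and COX-2 amplified by PCR (35 cycles: 94 °C 30 s, 58 °C 30 s, 72 °C 1 min). Products run on 2% agarose, ethidium bromide stained.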

Data set [4] has as its system A-431. In words: Antiinflammatory activity in human A431 cells assessed as inhibition of EGF-stimulated COX1 mRNA level pretreated for 30 mins before EGF challenge measured after 3 hrs by RT-PCR analysis. The format is functional, cell-based. The gist of the method:
as §2

Another data set has as its system RAW264.7. Kind of data set: Antiinflammatory activity in mouse RAW264.7 cells assessed as inhibition of LPS-stimulated COX2 expression pretreated for 30 mins before LPS challenge measured after 3 hrs by RT-PCR analysis. Format: functional, cell-based. An outline of the steps: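 Raw 264.7 mouse macrophages serum-starved 24 h, pretreated 30 min at 0.1, 1 or 5 μM, then LPS 10 μg/mL for 3 h. Total RNA by Trizol; COX-2 mRNA by RT-PCR (35 cycles), read on agarose gel with ethidium bromide.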

Data set [5] relates to A-431. Kind of data set: Antiinflammatory activity in human A431 cells assessed as reduction of EGF-stimulated COX2 promoter activity at 0.1 to 5 uM after 24 hrs by luciferase reporter gene assay. Format: functional, cell-based. An outline of the steps: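 A431 cells transiently transfected (Lipofectamine 2000) with 0.5 μg COX-2 promoter luciferase plasmid pXC 918 for 24 h. Then treated with compound and stimulated with EGF. Dual-luciferase read-out normalised to lysate protein; means ± SEM, Student's t-test.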
A general note: In a reporter assay the amount or activity of a reporter protein is the signal.

For data set [6], the system named is A-431. Kind of data set: Antiinflammatory activity in human A431 cells assessed as reduction of EGF-stimulated COX2 protein expression pretreated with compound before EGF challenge measured by Western blotting analysis. The format is functional, cell-based. The gist of the method: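 A431 cells serum-starved, pretreated with compound, then EGF-stimulated. 40 μg lysate (RIPA) run on 12.5% SDS-PAGE, blotted to nitrocellulose. Probed 16 h at 4 °C with mouse anti-COX-2 (1:2000) and β-actin (1:20 000), anti-mouse IgG secondary, ECL detection.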
(In general: In western blotting, separated proteins are transferred to a membrane and probed.)

The test system of data set [7] is A-431. Kind of data set: Inhibition of CREB promoter activity in EGF-stimulated human A431 cells at 1 to 5 uM pretreated for 30 mins before EGF challenge measured after 3 hrs by luciferase reporter gene analysis. The format is cell-based. An outline of the steps: (§3)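 A431 cells transiently transfected with 0.5 μg CRE-promoter plasmid pXC 80 (CREB) or NFAT-promoter luciferase plasmid. After 24 h, pretreated 30 min at 1 or 5 μM, then EGF 25 ng/mL for 3 h. Luciferase normalised to lysate protein.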

The subject of data set [8] is A-431. In words: Inhibition of NFAT promoter activity in EGF-stimulated human A431 cells at 1 to 5 uM pretreated for 30 mins before EGF challenge measured after 3 hrs by luciferase reporter gene analysis. The format is cell-based. An outline of the steps: as §3
Data set [9] has as its system A-431. Kind of data set: Antiinflammatory activity in human A431 cells assessed as decrease in thapsigargin-induced calcium influx at 1 uM pretreated for 30 mins before thapsigargin challenge measured by fluorescence analysis. The format is functional, cell-based. An outline of the steps: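 A431 cells on glass coverslips (24 or 48 h), loaded with 1 μM Fluo-4 at 37 °C for 20 min in the dark. Store-operated influx evoked by 2 μM thapsigargin; Fluo-4 read by time-lapse videomicroscopy; 15–20 cells pooled.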

Activity calls are given as the source filed them. The rule behind the calls is not given here.

For the compound `CCCCCCCCCC[C@@H](O)[C@H]1CC[C@H]([C@H]2CC[C@H]([C@H](O)CCCCCCCCCCCCC3=C[C@H](C)OC3=O)O2)O1` [ISODESAACETYLUVARICIN], the figures for the Activity result in the data set on A-431 [1], in the data set with A-431 [2] and in the data set with A-431 [6] were “Non-toxic”, “Non-toxic” and “Dose-dependent effect”, respectively. Moreover, in the data set with A-431 [3], the inhibition entry is “Dose-dependent effect”. The inhibition entry in the data set on A-431 [4] is “inactive”. Moreover, the inhibition result in the data set on RAW264.7, with A-431 [7] and in the data set on A-431 [8] was “Active” in each case. For the same compound, the result with A-431 [5] was Active. Besides, the outcome in the data set on A-431 [9] was inactive.
